Reference: paper PMC10499415 (Clinical and Translational Science, 2023)
Like-named read-outs stand apart in the source and are kept apart here.

Columns and labels:
[1] = Phase I hepatic impairment study: safety and tolerability; format: in vivo, human
Method in brief: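 Adults with chronic, stable hepatic impairment graded by Child-Pugh score (mild 5–6, moderate 7–9, severe 10–15), plus healthy controls matched on age, BMI and sex. All received a single oral 20 mg dose of test compound with ~240 mL water after an overnight fast of ≥10 h. Inpatient from day −1 to day 4, with repeated clinical and laboratory safety evaluations through day 4. AEs were queried by contact ~14 days post-dose.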

[2] = healthy male adults; cited from earlier work
[3] = clinical; conditions: human, in vivo, po, 20 mg, T max
[4] = for AUC0–24 GMR (90% CI) / AUC0–inf GMR (90% CI) / C max GMR (90% CI): GMR = 100 × (test/reference); for increase in AUC0–inf compared with matched controls / increase in C max compared with matched controls: single oral 20 mg
[5] = cited from earlier work
[6] = design: AUC0–t / AUC0–inf: unit not given beside the values; conditions: cited from earlier work
[7] = cited from earlier work; remark: listed apart in the source
[8] = design: unit not given beside the values; conditions: subjects who received futibatinib alone; cited from earlier work
[9] = system: cytochrome P450 (CYP450); conditions: in vitro; cited from earlier work
[10] = hepatic impairment groups vs overall healthy control group, range over groups
[11] = mild HI vs matched healthy control
[12] = mild HI vs overall healthy control cohort
[13] = moderate HI vs matched healthy control
[14] = moderate HI vs overall healthy control cohort
[15] = severe HI vs matched healthy control
[16] = severe HI vs overall healthy control cohort
[17] = healthy subjects, fasted conditions

In the case of `C=CC(=O)N1CC[C@H](n2nc(C#Cc3cc(OC)cc(OC)c3)c3c(N)ncnc32)C1` [futibatinib, Futibatinib], the laboratory results ([1]; all cohorts) is reported as “No unexpected findings or remarkable trends”, the “study discontinuations due to TEAEs” value ([1]; all cohorts) is reported as “no study discontinuations” and the “total TEAEs reported (all grade 1)” value ([1]; all cohorts, 38 participants) is reported as “four”. The “participants reporting TEAEs” value ([1]; moderate hepatic impairment cohort) was “No participants”, the “participants reporting TEAEs” value ([1]; severe hepatic impairment cohort) was “No participants” and the tolerability ([1]; single oral 20 mg, all groups) was “well‐tolerated”. For the same molecule, the “total amount of unchanged futibatinib in urine and feces” value [2] was “negligible”, the Tmax [3] was 1.75 h and the “geometric mean C max greater than in corresponding matched healthy control group” value ([4]; across the hepatic impairment groups) was 10%–43%. The “geometric mean AUC greater than in corresponding matched healthy control group” value ([4]; across the hepatic impairment groups, AUC0–24, AUC0–t, AUC0–inf) was 17%–21%, the “mean percentage of AUC0–inf extrapolated” value ([4]; all groups) was under 2% and the “GMRs for AUC” value [4, 10] was 85.9% to 122.5%. The “GMRs for C max” value [4, 10] was 113.5% to 117.9%, the “AUC0–24 GMR (90% CI)” value [4, 11] was 121.19 (74.27–197.74) % and the “AUC0–inf GMR (90% CI)” value [4, 11] was 120.79 (73.89–197.47) %. The “C max GMR (90% CI)” value [4, 11] was 142.53 (103.42–196.44) %, the “AUC0–24 GMR (90% CI)” value [4, 12] was 85.92 (54.94–134.38) % and the “AUC0–inf GMR (90% CI)” value [4, 12] was 85.66 (54.70–134.15) %. For the same molecule, the “C max GMR (90% CI)” value [4, 12] was 113.52 (82.50–156.21) %, the “increase in futibatinib exposure versus healthy matched controls” value ([4]; mild hepatic impairment) was 21%–43% and the “increase in AUC0–inf compared with matched controls” value (from here on “increase in AUC0–inf”) ([4]; mild hepatic impairment) was 21%. For the same molecule, the “increase in C max compared with matched controls” value (shortened to “increase in C max”) ([4]; mild hepatic impairment) was 43%, the “AUC0–24 GMR (90% CI)” value [4, 13] was 119.62 (54.08–264.61) % and the “AUC0–inf GMR (90% CI)” value [4, 13] was 119.61 (53.90–265.45) %. For the same molecule, the “C max GMR (90% CI)” value [4, 13] was 114.85 (75.38–175.00) %, the “AUC0–24 GMR (90% CI)” value [4, 14] was 122.20 (64.51–231.48) % and the “AUC0–inf GMR (90% CI)” value [4, 14] was 122.49 (64.50–232.63) %. The “C max GMR (90% CI)” value [4, 14] was 117.90 (82.04–169.44) %, the “increase in futibatinib exposure versus healthy matched controls” value ([4]; moderate hepatic impairment) was 15%–20% and the “increase in AUC0–inf” value ([4]; moderate hepatic impairment) was 20%. The “increase in C max” value ([4]; moderate hepatic impairment) was 15%, the “AUC0–24 GMR (90% CI)” value [4, 15] was 116.91 (57.52–237.60) % and the “AUC0–inf GMR (90% CI)” value [4, 15] was 118.23 (57.79–241.87) %. For the same molecule, the “C max GMR (90% CI)” value [4, 15] was 109.64 (66.62–180.44) %, the “AUC0–24 GMR (90% CI)” value [4, 16] was 117.62 (67.44–205.13) % and the “AUC0–inf GMR (90% CI)” value [4, 16] was 118.57 (67.46–208.38) %. The “C max GMR (90% CI)” value [4, 16] was 117.78 (87.42–158.68) %, the “increase in AUC0–inf” value ([4]; severe hepatic impairment) was 18% and the “increase in C max” value ([4]; severe hepatic impairment) was 10%. The “increase in futibatinib exposure versus healthy matched controls” value ([4]; severe mild hepatic impairment (so in the source)) was 10%–18%, the “impact of futibatinib on the PKs of CYP3A substrates” value [5] was “no impact” and the futibatinib exposure increase ([5]; co‐administered with itraconazole) was 40%–50%. The futibatinib exposure decrease ([5]; co‐administered with rifampin) was 50%–60%, the “median T max” value ([6]; fed conditions) was 4.0 h and the “bioavailability lower under fed versus fasted conditions” value ([6]; fed versus fasted) was 11.2%. For the same molecule, the “AUC0–inf” value [6, 17] was 625.7, the “AUC0–t” value [6, 17] was 617.8 and the accumulation ([7]; after repeat once daily doses) was “no accumulation”. For the same molecule, the “mean half‐life” value ([7]; patients with cancer and healthy subjects) was ~ 3 h, the “dose proportionality of exposure” value ([7]; up to 80 mg) was “Dose‐proportional exposure increases” and the “AUC0–inf” value [8] was 941. For the same molecule, the “AUC0–t” value [8] was 934.0 and the “contribution of CYP450–related metabolism to the overall metabolism” value [9] was ~ 50%.
